Experimental findings from ChEMBL document CHEMBL1135669, “Improving the oral efficacy of CNS drug candidates: discovery of highly orally efficacious piperidinyl piperidine M2 muscarinic receptor antagonists” (J Med Chem, 2002) are described below.

pKi: −log10 of the molar value. The source made the active and inactive calls.

In series [1] the target is T1, Muscarinic acetylcholine receptor M2 (Homo sapiens, UniProt P08172).
T1 sequence (P08172 whole entry): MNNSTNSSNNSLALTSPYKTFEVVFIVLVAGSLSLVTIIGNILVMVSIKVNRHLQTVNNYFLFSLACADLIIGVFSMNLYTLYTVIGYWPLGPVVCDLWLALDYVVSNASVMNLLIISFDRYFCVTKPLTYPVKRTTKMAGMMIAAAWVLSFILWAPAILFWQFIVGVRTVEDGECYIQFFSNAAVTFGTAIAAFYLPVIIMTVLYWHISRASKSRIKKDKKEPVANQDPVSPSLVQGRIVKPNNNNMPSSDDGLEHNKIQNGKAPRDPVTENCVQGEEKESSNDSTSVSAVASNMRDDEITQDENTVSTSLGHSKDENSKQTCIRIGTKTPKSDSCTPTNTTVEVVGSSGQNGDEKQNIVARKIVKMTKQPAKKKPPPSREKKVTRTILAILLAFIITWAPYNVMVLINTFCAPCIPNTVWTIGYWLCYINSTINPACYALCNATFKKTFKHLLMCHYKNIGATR
In words: Binding affinity for human Muscarinic acetylcholine receptor M2.

For the next series, the species on record is Homo sapiens. Briefly: Percent of Parent compound remaining after 20 min incubation with human liver microsomes (Human microsomal stability). Format: functional. The essentials: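 Compounds at 10 μg/mL were incubated with human liver microsomes for 20 min. Metabolic stability is reported as % parent compound remaining.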
Background: Liver microsomes are vesicles of endoplasmic reticulum, rich in cytochrome P450 enzymes.

Series [2] has as its system Rattus norvegicus. Briefly: ACh released compared with baseline (100%) in rat striatum after peroral administration (0-2 h,10 mg/kg, 20% HPbetaCD) using microdialysis assay. Format: functional. The essentials: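 Rat striatal microdialysis: single oral dose of 10 mg/kg in 20% HPβCD vehicle. ACh in dialysate collected from 0 to 2 h, expressed as % of preinjection baseline (baseline = 100%). ACh release is measured in the presence of neostigmine. Stimulation over baseline was judged by Duncan's Multiple Range Statistic.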

For series [3], the system named is Rattus norvegicus. Briefly: ACh released compared with baseline (100%) in rat striatum after iv administration (0-2 h,10 mg/kg, 20% HPbetaCD) using microdialysis assay. Format: functional.
Series [4] deals with Rattus norvegicus. Briefly: Orally active dose in passive avoidance response (PAR); inactive. Format: functional, organism-based. The procedure, abridged: (§1)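 Rat passive avoidance response, a reference-memory cognitive paradigm, with oral dosing. The value is the orally active dose in mg/kg, defined as a significant change in latency over vehicle (4% MC), p < 0.05 by Dunnett's T test, n = 36.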

The test system of series [5] is Rattus norvegicus. Briefly: Orally active dose in passive avoidance response (PAR). It counts as functional. The essentials: as §1
Series [6] can be described thus: Area under curve (high throughput single measurement) after peroral administration (10 mg/kg, 0-6 hr) in rat was determined. The note with it: in vivo, po.

Take `CC(=C1CCN(C2CCN(C(=O)c3cccc(C)c3N)CC2)CC1)c1ccc(S(=O)(=O)C(C)C)cc1`: in series [1], the pKi is 7.49. Moreover, in the series filed under Homo sapiens, the Activity came out at 80%.

`CC(=C1CCN(C2CCN(C(=O)c3ccc(F)c4ccccc34)CC2)CC1)c1ccc(S(=O)(=O)C(C)C)cc1` showed a pKi in series [1] of 8.02. In addition, in the series filed under Homo sapiens, the Activity is 74%.

In the case of `CC(C)Sc1ccc(CC2CCN(C3CCN(C(=O)c4cccc5ccccc45)CC3)CC2)cc1`, the Activity in the series on Rattus norvegicus [2] is 110%; with Rattus norvegicus [3] it was 210%. Further, the outcome with Rattus norvegicus [4] was inactive.

For the compound `CC(C)S(=O)(=O)c1ccc(CC2CCN(C3CCN(C(=O)c4ccc(F)c5ccccc45)CC3)CC2)cc1`, the pKi in series [1] is 6.66.

As for `COc1ccc(S(=O)(=O)c2ccc(C3(C4CCN(C5CCN(C(=O)c6ccc(F)c7ccccc67)CC5)CC4)OCCO3)cc2)cc1`, the Activity in the series with Rattus norvegicus [2] is 180%. The PAR in the series with Rattus norvegicus [5] is 0.1 mg/kg.

In series [1], `CC(=C1CCN(C2CCN(C(=O)c3ccc(F)c4ccccc34)CC2)CC1)c1ccc([S+]([O-])C(C)C)cc1` (single isomer, unassigned; (+)) gave a pKi of 8.89. Also, the Activity in the series on Rattus norvegicus [2] is given as 179%.

As to `CC(=C1CCN(C2CCN(C(=O)c3cccc(C)c3N)CC2)CC1)c1ccc([S+]([O-])C(C)C)cc1` (single isomer, unassigned; (+)), the negative-log Ki (pKi) in series [1] was 9.05. Besides, the Activity in the series with Rattus norvegicus [2] was 225%. This compound gave a PAR with Rattus norvegicus [5] of 0.0001 mg/kg.

Compound `CC(=C1CCN(C2CCN(C(=O)c3ccc(F)c4ccccc34)CC2)CC1)c1ccc([S+]([O-])C(C)C)cc1` (single isomer, unassigned; (-)) showed a pKi in series [1] of 8.62. Besides, the Activity in the series with Rattus norvegicus [2] was found to be 155%.

`CC(=C1CCN(C2CCN(C(=O)c3cccc(C)c3N)CC2)CC1)c1ccc([S+]([O-])C(C)C)cc1` (single isomer, unassigned; (-)): the pKi in series [1] was 7.92.

Take `CC(=C1CCN(C2CCN(C(=O)c3ccc(F)c4ccccc34)CC2)CC1)c1ccc([S+]([O-])C(C)C)cc1` (stereo in doubt; 13) [listing 1 of 2 here]: the pKi in series [1] was 8.57.

Consider `CC(=C1CCN(C2CCN(C(=O)c3ccc(F)c4ccccc34)CC2)CC1)c1ccc([S+]([O-])C(C)C)cc1` (stereo in doubt; 13) [listing 2 of 2 here], for which, in the series listed under Homo sapiens, the Activity was 66%.

In the case of `CC(=C1CCN(C2CCN(C(=O)c3cccc(C)c3N)CC2)CC1)c1ccc([S+]([O-])C(C)C)cc1` (stereo in doubt; 14) [listing 1 of 2 here], in series [1], the pKi is 8.18.

`CC(=C1CCN(C2CCN(C(=O)c3cccc(C)c3N)CC2)CC1)c1ccc([S+]([O-])C(C)C)cc1` (stereo in doubt; 14) [listing 2 of 2 here]: the Activity in the series listed under Homo sapiens was determined as 64%.

Take `Cc1cccc(C(=O)N2CCC(N3CCC(Cc4ccc(S(=O)(=O)c5cccc(Cl)c5)cc4)CC3)CC2)c1N` [SCH-211803]: the exposure (AUC) at 6 h in series [6] stood at 908 ng·h/mL. For the same compound, the Activity with Rattus norvegicus [2] was found to be 180%. This compound also showed a PAR with Rattus norvegicus [5] of 0.001 mg/kg.

What is called pKi is the negative decadic logarithm of the Ki, by convention in mol/L. High values mean a low Ki, low ones a high Ki. The term AUC denotes the area under the concentration-time curve, a measure of exposure. A higher AUC goes with high exposure.
